pIC50: −log10 of the molar value.
What was measured:
[1] = molecular target: Matrix metalloproteinase-9 (Homo sapiens, UniProt P14780); assay: Inhibition of human MMP9
[2] = molecular target: 72 kDa type IV collagenase (Homo sapiens, UniProt P08253); assay: Inhibition of human recombinant MMP2 using Mca-Lys-Pro-Leu-Gly-Leu-Dpa-Ala-Arg-NH2 as substrate by fluorescence plate reader analysis
Method in brief: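 rhMMP2 activated with 1 mM APMA in assay buffer (50 mM Tris, 10 mM CaCl2, 150 mM NaCl, 0.05% Brij-35, pH 7.5), 37 °C, 1 h, then diluted to 248 ng/mL. Enzyme and test samples combined at ambient temperature; substrate (25 µM) added to start. Kinetic fluorescence at 320 nm excitation/405 nm emission; blank-subtracted duplicates; IC50 from six-point curves.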

[3] = molecular target: Matrix metalloproteinase-14 (Homo sapiens, UniProt P50281); assay: Inhibition of human recombinant MMP14 using Mca-Lys-Pro-Leu-Gly-Leu-Dpa-Ala-Arg-NH2 as substrate by fluorescence plate reader analysis
Method in brief: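 Enzyme and test samples combined at ambient temperature; substrate (20 µM) added to start. Kinetic read at 320/405 nm, substrate blank subtracted, duplicates, IC50 from six-point dose-response curves.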

MCF7 = assay: Cellular uptake in human MCF7 cells over-expressing MMP14 by confocal microscopy relative to control; assay type: ADME, cell-based
Method in brief: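 MMP-14-overexpressing and parental MCF7 cells incubated with the conjugate at 37 °C and imaged by confocal microscopy, parental cells serving as comparison.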

Chain of 72 kDa type IV collagenase (P08253 whole entry): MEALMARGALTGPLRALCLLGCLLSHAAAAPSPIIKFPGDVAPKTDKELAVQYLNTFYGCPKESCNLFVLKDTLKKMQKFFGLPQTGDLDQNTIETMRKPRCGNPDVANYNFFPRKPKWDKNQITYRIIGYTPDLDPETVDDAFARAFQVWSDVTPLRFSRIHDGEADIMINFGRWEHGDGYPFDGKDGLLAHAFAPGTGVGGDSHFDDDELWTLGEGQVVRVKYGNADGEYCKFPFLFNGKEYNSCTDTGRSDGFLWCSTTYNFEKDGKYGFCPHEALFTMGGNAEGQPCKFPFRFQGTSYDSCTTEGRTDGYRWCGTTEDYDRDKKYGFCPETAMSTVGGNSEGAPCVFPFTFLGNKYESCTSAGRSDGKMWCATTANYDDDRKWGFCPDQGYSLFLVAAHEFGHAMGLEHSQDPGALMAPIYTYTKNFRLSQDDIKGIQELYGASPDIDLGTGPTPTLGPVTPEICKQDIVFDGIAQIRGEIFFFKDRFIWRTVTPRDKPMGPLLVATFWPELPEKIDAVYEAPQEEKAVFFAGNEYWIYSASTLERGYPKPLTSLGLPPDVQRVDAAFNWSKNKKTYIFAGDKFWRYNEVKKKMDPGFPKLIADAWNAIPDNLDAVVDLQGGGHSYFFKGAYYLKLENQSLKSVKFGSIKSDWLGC
Chain of Matrix metalloproteinase-9 (P14780 whole entry): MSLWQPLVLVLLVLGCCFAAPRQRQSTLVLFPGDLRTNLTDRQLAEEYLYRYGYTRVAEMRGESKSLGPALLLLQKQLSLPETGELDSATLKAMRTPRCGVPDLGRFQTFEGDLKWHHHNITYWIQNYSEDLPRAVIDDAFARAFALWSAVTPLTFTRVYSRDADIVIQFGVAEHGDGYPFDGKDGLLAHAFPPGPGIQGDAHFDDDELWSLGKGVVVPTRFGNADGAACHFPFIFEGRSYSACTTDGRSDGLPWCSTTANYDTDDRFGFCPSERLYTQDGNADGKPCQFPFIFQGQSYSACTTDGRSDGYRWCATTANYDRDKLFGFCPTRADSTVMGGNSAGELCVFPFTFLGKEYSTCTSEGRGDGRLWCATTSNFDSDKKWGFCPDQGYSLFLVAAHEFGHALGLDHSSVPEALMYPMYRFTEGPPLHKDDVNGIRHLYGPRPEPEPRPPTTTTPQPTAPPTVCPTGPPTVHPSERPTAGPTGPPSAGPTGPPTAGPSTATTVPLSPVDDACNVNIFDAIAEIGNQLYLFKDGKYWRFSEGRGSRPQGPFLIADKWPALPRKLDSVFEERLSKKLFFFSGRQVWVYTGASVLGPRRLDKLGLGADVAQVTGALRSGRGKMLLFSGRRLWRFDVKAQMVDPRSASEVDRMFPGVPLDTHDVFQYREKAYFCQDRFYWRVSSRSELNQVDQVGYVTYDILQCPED

Row | SMILES | pIC50 [1] | pIC50 [2] | pIC50 [3] | Drug uptake (MCF7)
1 | CC1(C)C(/C=C/C2=C(N3CCC(C(=O)NO)(S(=O)(=O)c4ccc(Oc5ccc(OC(F)(F)F)cc5)cc4)CC3)C(=C/C=C3/N(CCCCS(=O)(=O)O)c4ccccc4C3(C)C)/CCC2)=[N+](CCCCS(=O)(=O)[O-])c2ccccc21 | 8.80 | 8.55 | – | –
2 | Nc1nc(C(=O)N2CCC(C(=O)NO)(S(=O)(=O)c3ccc(Oc4ccc(OC(F)(F)F)cc4)cc3)CC2)c(N)nc1C(=O)N1CCCC1 | > 9.00 | > 9.00 | – | –
3 | N[C@@H](CCCCNC(=O)c1ccc2c(c1)C(=O)OC21c2ccc(O)cc2Oc2cc(O)ccc21)C(=O)N1CCC(C(=O)NO)(S(=O)(=O)c2ccc(Oc3ccc(OC(F)(F)F)cc3)cc2)CC1 | > 9.00 | > 9.00 | 7.00 | Active
4 | CN(C)c1ncc(N2CCC(C(=O)NO)(S(=O)(=O)c3ccc(Oc4ccc(OC(F)(F)F)cc4)cc3)CC2)nc1C#N | > 9.00 | 8.80 | – | –
5 | O=C(NO)C1(S(=O)(=O)c2ccc(Oc3ccc(OC(F)(F)F)cc3)cc2)CCN(C2CC2)CC1 | – | > 9.00 | – | –
6 | CC(C)(C)NC(=O)c1nc(N)c(C(=O)NCCC(=O)N2CCC(C(=O)NO)(S(=O)(=O)c3ccc(Oc4ccc(OC(F)(F)F)cc4)cc3)CC2)nc1N | 8.39 | 8.29 | – | –

Source: ChEMBL document CHEMBL2429723, “Design and synthesis of MMP inhibitors with appended fluorescent tags for imaging and visualization of matrix metalloproteinase enzymes” (Bioorg Med Chem Lett, 2013)
